Calls of active or inactive are those of the source. No cut-off for these calls is given here.
Assays:
[1] = Inhibition of locomotor deficit in OK371-GAL4-(G4C2)29 Drosophila expressing (G4C2)29 in motor neuron C9orf72 ALS/FTD model assessed as reduction in flies staying at the bottom of flask at 100 uM, po during larval stage by climbing assay relative to control (Rvb= 18.25%); assay type: functional; parameters: scale not given: the % may be the effect or the level left
Outline: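 Compound at 100 μM in solid food, DMSO vehicle, given from parental cross until F1 eclosion, then regular food. Climbing test on 7-day-old adults: percentage of flies remaining below 2 cm of the tube at 25 s. n = 8 experimental batches.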

Drosophila [2] = assay: Inhibition of eye degeneration in GMR-GAL4-(G4C2)29 Drosophila expressing (G4C2)29 in eyes C9orf72 ALS/FTD model assessed as reflective eyes at 100 uM, po incubated 7 day by stereomicroscopy; assay type: functional, organism-based
Outline: (§1)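 Parent flies crossed on solid food containing compound at 100 μM, DMSO vehicle. F1 larvae fed continuously until eclosion, then moved to compound-free food. Eyes of day-7 adults imaged by CCD camera on a stereomicroscope, with SEM of heads. Affected and total eye area measured to give degeneration ratio. n = 7–18 flies.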

Quadruplex DNA [3] = assay: Binding affinity to C9orf72 (G4C2)2 G4 quadruplex RNA (unknown origin) assessed as compound-DNA complex formation at pH 6 in 25 degree C by circular dichroism spectroscopy; assay type: nucleic-acid assay
Outline: (§2)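 G4 at 15 μM mixed with compound at 1:10 molar ratio, pH 6 or pH 7. CD spectra recorded at 25 °C in a 1 mm quartz cuvette as the mean of three scans, buffer subtracted.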

Quadruplex DNA [4] = assay: Binding affinity to C9orf72 (G4C2)4 G4 quadruplex DNA (unknown origin) assessed as compound-DNA complex formation at pH 7 in 25 degree C by circular dichroism spectroscopy; assay type: nucleic-acid assay; outline: as §2
Quadruplex DNA [5] = assay: Binding affinity to C9orf72 (G4C2)4 G4 quadruplex DNA (unknown origin) assessed as change in chemical shift at pH 7 in 25 to 45 degree C by one-dimensional 1H-NMR analysis; assay type: nucleic-acid assay
Outline: (§3)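 Oligos (100 μM) annealed at 95 °C for 15 min, cooled slowly overnight in 70 mM KCl, 20 mM potassium phosphate, pH 7.0. NMR samples held 0.1 mM DNA or RNA. Compounds from ~50 mM DMSO-d6 stocks, titrated at G4:compound ratios 1:1 to 1:10 (RNA 1:3, 1:5, 1:10). Imino-region 1D 1H spectra at 25 °C; further spectra at pH 6 and 7, at 25, 35 and 45 °C.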

Quadruplex DNA [6] = assay: Stabilization of C9orf72 (G4C2)4 G4 quadruplex DNA (unknown origin) assessed as thermal stability by measuring melting temperature at pH 7 by circular dichroism spectroscopy; assay type: nucleic-acid assay
Outline: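 G4 at 15 μM with compound at 1:10 molar ratio, pH 7. CD signal followed from 25 to 95 °C at 1 °C/min at one wavelength (290 nm for DNA G4). Absorbance normalised as (Abst − min)/(max − min), then fitted to a Boltzmann sigmoid.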

Drosophila [7] = assay: Inhibition of eye degeneration in GMR-GAL4-(G4C2)29 Drosophila expressing (G4C2)29 in eyes C9orf72 ALS/FTD model assessed as smoothening of eyes at 100 uM, po incubated 7 day by stereomicroscopy; assay type: functional, organism-based; outline: as §1
Quadruplex DNA [8] = assay: Binding affinity to C9orf72 (G4C2)4 G4 quadruplex DNA (unknown origin) assessed as change in chemical shift by one-dimensional 1H-NMR analysis; assay type: nucleic-acid assay; outline: as §3
N2a [9] = assay: Neuroprotective activity in mouse Neuro2a cells transfected DNA (G4C2)29 C9orf 72 ALS/FTD cell model assessed as reduction in G4C2 RNA foci at 1 ug/ml incubated for 2 days by DAPI staining based immunofluorescence analysis; assay type: functional; settings: dose 1.0 µg/ml, time 2.0 day
Outline: (§4)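 Neuro2a cells on coverslips transfected with a pHR-Tre3G-29xGGGGCC-12xMS2 plasmid, then treated with compound at 1 μg/mL for 2 days. Fixed in 4% PFA and permeabilised. Hybridised 3 h at 46 °C with Cy3-labelled G4C2-target and Cy5-labelled CAGG probes, co-stained for hnRNP H, DAPI counterstain. Foci per cell counted by confocal microscopy; n = 17–25 coverslips from three batches.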

Quadruplex DNA [10] = assay: Binding affinity to C9orf72 (G4C2)4 G4 quadruplex DNA (unknown origin) assessed as compound-DNA complex formation at pH 6 in 25 degree C by circular dichroism spectroscopy; assay type: nucleic-acid assay; outline: as §2
HT-22 = assay: Neuroprotective activity in retinoic acid and cAMP differentiated mouse HT-22 cells assessed as decrease in glutamate induced cellular ROS level incubated for 1 hrs by DCFH-DA based […]; assay type: functional, cell-based; settings: DDE = dose-dependent effect
Outline: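 HT22 cells differentiated for 48 h with 10 μM retinoic acid and 500 μM cAMP in DMEM with 0.5% FBS. 5 mM L-glutamate given for 24 h, then 10 μM DCFH-DA loaded for 30 min at 37 °C and washed off. Compounds at 2 μg/mL added for 1 h; Rosup served as positive control. DCF read at 488/525 nm on a plate reader. n = 18–42 wells from three batches.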

[11] = Permeability of compound in PBS buffer at 500 uM incubated for 18 hrs by PAMPA assay; assay type: ADME
Outline: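 PAMPA: donor membrane coated with 4% lecithin in dodecane. 500 μM compound added to duplicate donor wells over PBS acceptor wells, incubated 18 h at 37 °C. Acceptor solution scanned 200–500 nm to find peak absorbance, referenced to equilibrium standards and a DMSO/PBS blank. n = 5.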

Quadruplex DNA [12] = assay: Binding affinity to C9orf72 (G4C2)2 G4 quadruplex RNA (unknown origin) assessed as compound-DNA complex formation at pH 7 in 25 degree C by circular dichroism spectroscopy; assay type: nucleic-acid assay; outline: as §2
Drosophila [13] = assay: Inhibition of eye degeneration in GMR-GAL4-(G4C2)29 Drosophila expressing (G4C2)29 in eyes C9orf72 ALS/FTD model assessed as reduction in rough-eye phenotype at 100 uM, po incubated 7 day by stereomicroscopy; assay type: functional, organism-based; outline: as §1
HEK-293T [14] = assay: Cytotoxicity in human HEK293T cells assessed as reduction in cell viability upto 10 ug/ml incubated for 24 hrs by MTT assay; assay type: toxicity, cell-based; settings: dose < 10 µg/ml
Outline: (§5)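 HEK293T cells seeded at 5 × 10^3 per well, grown 24 h in DMEM with 10% FBS. Compounds in DMSO added at 0.1, 1 and 10 μg/mL for 24 h. MTT (5 mg/mL stock) added for 4 h at 37 °C, formazan dissolved in DMSO, absorbance read at 570 nm. n = 4 culture batches.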

Quadruplex DNA [15] = assay: Binding affinity to 3'-FAM labeled C9orf72 (G4C2)4 G4 quadruplex DNA (unknown origin) assessed as decrease in fluorescence intensity by fluorescence intensity assay; assay type: nucleic-acid assay
Outline: (§6)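 3'-FAM-labelled DNA (G4C2)4 G4 or RNA (G4C2)2 G4 annealed at 98 °C for 10 min in 10 mM K+ buffer (8 mM KCl, 2 mM KH2PO4, pH 6.8), 1 μM final, slowly cooled. Compound titrated 0.1–10 mM in same buffer at room temperature. Fluorescence read at ex/em 470/520 nm. KD from nonlinear one-site specific binding fit with Hill slope.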

N2a [16] = assay: Neuroprotective activity in mouse Neuro2a cells transfected DNA (G4C2)29 C9orf 72 ALS/FTD cell model assessed as increase in cell viability at 1 ug/ml by DAPI staining based immunofluorescence analysis; assay type: functional; settings: dose 1.0 µg/ml
Quadruplex DNA [17] = assay: Binding affinity to C9orf72 (G4C2)4 G4 quadruplex DNA (unknown origin) assessed as change in chemical shift at pH 6 in 25 to 45 degree C by one-dimensional 1H-NMR analysis; assay type: nucleic-acid assay; outline: as §3
N2a [18] = assay: Neuroprotective activity in mouse Neuro2a cells transfected DNA (G4C2)29 C9orf 72 ALS/FTD cell model assessed as CAGG RNA foci abundance at 1 ug/ml incubated for 2 days by DAPI staining based immunofluorescence analysis; assay type: functional; settings: dose 1.0 µg/ml, time 2.0 day; outline: as §4
Erythrocyte [19] = assay: Hemolytic activity in rabbit RBC assessed as hemolysis at 1000 ug/ml incubated for 1 hr by microtiter plate method; assay type: toxicity, cell-based, Oryctolagus cuniculus; settings: dose 1000 µg/ml
Outline: (§7)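 Fresh rabbit red cells washed in PBS and used as a 2% suspension. Compounds diluted in PBS to final 250, 500 and 1000 μg/mL, mixed with an equal volume of cells, incubated 1 h at 37 °C. After centrifugation, supernatant absorbance read at 570 nm. Controls: 10% Triton X-100 (positive), 1% DMSO in PBS (negative). n = 3 preparations.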

Quadruplex DNA [20] = assay: Binding affinity to C9orf72 (G4C2)2 G4 quadruplex RNA (unknown origin) assessed as change in chemical shift by one-dimensional 1H-NMR analysis; assay type: nucleic-acid assay; outline: as §3
Quadruplex DNA [21] = assay: Binding affinity to 3'-FAM labeled C9orf72 (G4C2)2 G4 quadruplex RNA (unknown origin) assessed as decrease in fluorescence intensity by fluorescence intensity assay; assay type: nucleic-acid assay; outline: as §6
HEK-293T [22] = assay: Cytotoxicity in human HEK293T cells assessed as reduction in cell viability upto 0.1 ug/ml incubated for 24 hrs by MTT assay; assay type: toxicity, cell-based; settings: dose < 0.1 µg/ml; outline: as §5
Erythrocyte [23] = assay: Hemolytic activity in rabbit RBC assessed as hemolysis at 250 to 1000 ug/ml incubated for 1 hr by microtiter plate method; assay type: toxicity, cell-based, Oryctolagus cuniculus; settings: DDE = dose-dependent effect, dose 250-1000 µg/ml; outline: as §7
Quadruplex DNA [24] = assay: Binding affinity to C9orf72 (G4C2)2 G4 quadruplex DNA (unknown origin) assessed as change in chemical shift by one-dimensional 1H-NMR analysis; assay type: nucleic-acid assay
Outline: (§8)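 Oligonucleotide annealed at 100 μM by heating to 95 °C for 15 min, then cooled slowly to room temperature overnight in 70 mM KCl, 20 mM potassium phosphate, pH 7.0. NMR samples held 0.1 mM G4 in the same buffer. Compound stocks were about 50 mM in DMSO-d6. Titrated into G4; imino-region 1D 1H spectra recorded at 25 °C and compared with G4-only and DMSO control spectra.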

Quadruplex DNA [25] = assay: Binding affinity to human telomeric htel21-T18 (d[(GGGTTA)2GGGTTTGGG]) G4 quadruplex DNA assessed as change in chemical shift by one-dimensional 1H-NMR analysis; assay type: nucleic-acid assay; outline: as §8

| SMILES | Activity [1] [%] | Activity (Drosophila [2]) | Activity (Quadruplex DNA [3]) | Activity (Quadruplex DNA [4]) | Activity (Quadruplex DNA [5]) | Activity (Quadruplex DNA [6]) | Activity (Drosophila [7]) | Activity (Quadruplex DNA [8]) | Activity (N2a [9]) | Activity (Quadruplex DNA [10]) | Activity (HT-22) | permeability [11] | Activity (Quadruplex DNA [12]) | Activity (Drosophila [13]) | Activity (HEK-293T [14]) | Kd (Quadruplex DNA [15]) [µM] | Activity (N2a [16]) | Activity (Quadruplex DNA [17]) | Activity (Erythrocyte [19]) | Activity (Quadruplex DNA [20]) | further results |
| --- | --- | --- | --- | --- | --- | --- | --- | --- | --- | --- | --- | --- | --- | --- | --- | --- | --- | --- | --- | --- | --- |
| CC(=O)Cc1cc2c(c(O)c1C(=O)O)-c1c(c(O)c3oc4c(O[C@@H]5O[C@H](C(=O)O)[C@@H](O)[C@H](O)[C@H]5O)cccc4c(=O)c3c1O)CC2 | 10.625 | Active | Active | Active | Active | Active | Active | Active | Active | Active | Dde | Permeable | Active | Active | Non-Toxic | 2800 | Active | Active | Non-Toxic | – | Activity (N2a [18]): Active |
| CC(=O)Cc1cc2c(c(O)c1C(=O)O)-c1c(c(O)c3oc4c(O[C@@H]5OC(C(=O)O)=C[C@H](O)[C@H]5O)cccc4c(=O)c3c1O)CC2 | 5.125 | Active | Active | Active | Active | Active | Active | Active | Active | Active | Dde | Permeable | Active | Active | Non-Toxic | 2200 | Active | Active | Non-Toxic | Active | Kd (Quadruplex DNA [21]): 3000 µM |
| CC12CC3CC(C)(C1)CC(N)(C3)C2 [MEMANTINE] | – | – | – | – | – | – | – | – | – | – | – | Permeable | – | – | – | – | – | – | – | – | – |
| COc1c2c(c(O)c3c(=O)c4cccc(O[C@@H]5OC(C(=O)O)=C[C@H](O)[C@H]5O)c4oc13)-c1c(cc(CC(C)=O)c(C(=O)O)c1O)CC2 | – | – | Active | Active | Active | Active | – | Active | – | Active | Dde | Permeable | Active | – | – | 3000 | – | Active | – | – | Activity (HEK-293T [22]): Toxic; Activity (Erythrocyte [23]): Dde |
| N=C(N)c1ccc(-c2ccc(-c3ccc(-c4ccc(C(=N)N)cn4)o3)o2)nc1 | – | – | – | – | – | – | – | Active | – | – | – | Impermeable | – | – | – | – | – | – | – | Active | Activity (Quadruplex DNA [24]): Active; Activity (Quadruplex DNA [25]): Active |
